Source: ChEMBL document CHEMBL1629527, “In vitro antifungal activities of bis(alkylpyridinium)alkane compounds against pathogenic yeasts and molds” (Antimicrob Agents Chemother, 2010)

Columns and labels:
Candida albicans [1] = test: Antifungal activity against Candida albicans after 48 to 72 hrs; type: functional
Procedure, shortened: (§1)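 MFC: after the MIC read, 30-μl aliquots from each well without visible growth were plated onto Sabouraud dextrose agar and incubated at 35°C. Reading was at 48–72 h for yeasts and up to 7 days for molds. MFC was the lowest concentration with no colonies.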

Aspergillus flavus [2] = test: Antifungal activity against Aspergillus flavus ATCC 204304 after 24 to 72 hrs by broth microdilution method; type: functional
Procedure, shortened: (§2)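 Broth microdilution MIC per CLSI M27-A3 (yeasts) or M38-A2 (molds). RPMI 1640 with L-glutamine, without bicarbonate, buffered to pH 7.0 with 0.165 M MOPS. Final test range for the compounds was 0.175–87.5 μM. Incubation at 35°C with visual reading at 24–72 h. MIC was the lowest concentration giving 100% inhibition versus the growth control (azoles 50% or 100%, by organism). Each isolate was run in duplicate in two independent experiments.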

[3] = system: Cunninghamella bertholletiae; test: Antifungal activity against Cunninghamella bertholletiae 99-12187 after 24 to 72 hrs by broth microdilution method; type: functional; procedure, shortened: as §2
Candida tropicalis [4] = test: Antifungal activity against Candida tropicalis after 24 to 72 hrs by broth microdilution method; type: functional; procedure, shortened: as §2
Aspergillus flavus [5] = test: Antifungal activity against Aspergillus flavus ATCC 204304 after 48 to 72 hrs; type: functional; procedure, shortened: as §1
Exophiala spinifera = test: Antifungal activity against Exophiala spinifera 03-200803 after 24 to 72 hrs by broth microdilution method; type: functional
Procedure, shortened: (§3)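 Mold isolates subcultured on potato dextrose agar, then tested by CLSI M38-A2 broth microdilution in RPMI 1640 (L-glutamine, no bicarbonate) buffered to pH 7.0 with 0.165 M MOPS. Compounds were dissolved in water and tested at a final 0.175–87.5 μM. Plates were incubated at 35°C. MIC was read visually as the lowest concentration giving 100% inhibition versus the growth control. Each isolate was run in duplicate in two independent experiments.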

Pichia kudriavzevii [6] = test: Antifungal activity against Candida krusei 04-202328 after 24 to 72 hrs by broth microdilution method; type: functional; procedure, shortened: as §2
Candida parapsilosis [7] = test: Antifungal activity against Candida parapsilosis 04-202398 after 24 to 72 hrs by broth microdilution method; type: functional; conditions: Lodderomyces parapsilosis; procedure, shortened: as §2
Nakaseomyces glabratus [8] = test: Antifungal activity against Candida glabrata after 24 to 72 hrs by broth microdilution method; type: functional; procedure, shortened: as §2
[9] = system: Cryptococcus gattii species complex; test: Antifungal activity against Cryptococcus gattii after 48 to 72 hrs; type: functional, Cryptococcus bacillisporus; procedure, shortened: as §1
Aspergillus terreus = test: Antifungal activity against Aspergillus terreus 05-202844 after 24 to 72 hrs by broth microdilution method; type: functional; procedure, shortened: as §2
Candida dubliniensis [10] = test: Antifungal activity against Candida dubliniensis after 48 to 72 hrs; type: functional; procedure, shortened: as §1
Scedosporium apiospermum = test: Antifungal activity against Scedosporium apiospermum 05-203100 after 24 to 72 hrs by broth microdilution method; type: functional; procedure, shortened: as §3
[11] = system: Cryptococcus gattii species complex; test: Antifungal activity against Cryptococcus gattii after 24 to 72 hrs by broth microdilution method; type: functional, Cryptococcus bacillisporus; procedure, shortened: as §2
Candida parapsilosis [12] = test: Antifungal activity against Candida parapsilosis after 24 to 72 hrs by broth microdilution method; type: functional; conditions: Lodderomyces parapsilosis; procedure, shortened: as §2
Pichia kudriavzevii [13] = test: Antifungal activity against Candida krusei after 24 to 72 hrs by broth microdilution method; type: functional; procedure, shortened: as §2
Nakaseomyces glabratus [14] = test: Antifungal activity against Candida glabrata after 48 to 72 hrs; type: functional; procedure, shortened: as §1
Candida tropicalis [15] = test: Antifungal activity against Candida tropicalis 04-202361 after 24 to 72 hrs by broth microdilution method; type: functional; procedure, shortened: as §2
Candida albicans [16] = test: Antifungal activity against Candida albicans ATCC 10231 after 24 to 72 hrs by broth microdilution method; type: functional; procedure, shortened: as §2
Nakaseomyces glabratus [17] = test: Antifungal activity against Candida glabrata 04-202345 after 24 to 72 hrs by broth microdilution method; type: functional; procedure, shortened: as §2
Cryptococcus neoformans [18] = test: Antifungal activity against Cryptococcus neoformans after 48 to 72 hrs; type: functional; procedure, shortened: as §1
Pichia kudriavzevii [19] = test: Antifungal activity against Candida krusei after 48 to 72 hrs; type: functional; procedure, shortened: as §1
Aspergillus flavus [20] = test: Antifungal activity against Aspergillus flavus 05-203758 after 24 to 72 hrs by broth microdilution method; type: functional; procedure, shortened: as §2
Clavispora lusitaniae [21] = test: Antifungal activity against Candida lusitaniae after 48 to 72 hrs; type: functional; procedure, shortened: as §1
Clavispora lusitaniae [22] = test: Antifungal activity against Candida lusitaniae after 24 to 72 hrs by broth microdilution method; type: functional; procedure, shortened: as §2
[23] = system: Meyerozyma guilliermondii; test: Antifungal activity against Candida guilliermondii after 48 to 72 hrs; type: functional; procedure, shortened: as §1
Candida parapsilosis [24] = test: Antifungal activity against Candida parapsilosis after 48 to 72 hrs; type: functional; procedure, shortened: as §1
Aspergillus fumigatus = test: Antifungal activity against Aspergillus fumigatus ATCC 204305 after 24 to 72 hrs by broth microdilution method; type: functional; procedure, shortened: as §2
Candida dubliniensis [25] = test: Antifungal activity against Candida dubliniensis after 24 to 72 hrs by broth microdilution method; type: functional; procedure, shortened: as §2
Candida tropicalis [26] = test: Antifungal activity against Candida tropicalis after 48 to 72 hrs; type: functional; procedure, shortened: as §1
Cryptococcus neoformans [27] = test: Antifungal activity against Cryptococcus neoformans after 24 to 72 hrs by broth microdilution method; type: functional; procedure, shortened: as §2
Fusarium solani = test: Antifungal activity against Fusarium solani 04-203102 after 24 to 72 hrs by broth microdilution method; type: functional; procedure, shortened: as §3
Lomentospora prolificans = test: Antifungal activity against Scedosporium prolificans 05-203060 after 24 to 72 hrs by broth microdilution method; type: functional; procedure, shortened: as §3
[28] = Toxicity against human erythrocytes assessed as hemolysis; type: cell-based, Erythrocyte
Lichtheimia corymbifera = test: Antifungal activity against Absidia corymbifera 04-200170 after 24 to 72 hrs by broth microdilution method; type: functional; procedure, shortened: as §2
Rhizopus arrhizus = test: Antifungal activity against Rhizopus oryzae 05-203111 after 24 to 72 hrs by broth microdilution method; type: functional; procedure, shortened: as §3
[29] = system: Cryptococcus gattii species complex; test: Antifungal activity against Cryptococcus gattii 05-200122 after 24 to 72 hrs by broth microdilution method; type: functional, Cryptococcus bacillisporus; procedure, shortened: as §2
Pichia kudriavzevii [30] = test: Antifungal activity against Candida krusei ATCC 6258 after 24 to 72 hrs by broth microdilution method; type: functional; procedure, shortened: as §2

CCCCCc1cc[n+](CCCCCCCCCCCC[n+]2ccc(CCCCC)cc2)cc1.[Cl-].[Cl-]
2.25 µg/mL: MIC (Pichia kudriavzevii [13])
1.48 µg/mL: MFC50 (Candida albicans [1]) | MFC90 (Candida albicans [1]) | MFC50 [9] | MFC90 [9] | MFC90 (Candida dubliniensis [10]) | MIC90 [11] | MFC50 (Nakaseomyces glabratus [14]) | MFC90 (Nakaseomyces glabratus [14]) | MIC (Candida albicans [16]) | MIC (Nakaseomyces glabratus [17]) | MFC50 (Cryptococcus neoformans [18]) | MFC (Cryptococcus neoformans [18]; Cryptococcus neoformans) | MFC50 (Clavispora lusitaniae [21]) | MFC90 (Clavispora lusitaniae [21]) | MIC90 (Clavispora lusitaniae [22]) | MIC50 (Cryptococcus neoformans [27]) | MIC (Lomentospora prolificans) | MIC (Rhizopus arrhizus)
0.74 µg/mL: MIC (Candida tropicalis [15]) | MIC [29]
2.96 µg/mL: MIC (Scedosporium apiospermum) | MIC50 (Pichia kudriavzevii [13]) | MFC50 (Pichia kudriavzevii [19])
> 47 µg/mL: MIC (Candida parapsilosis [12]) | MIC50 (Candida parapsilosis [12]) | MIC90 (Candida parapsilosis [12]) | MFC (Candida parapsilosis [24]; Lodderomyces parapsilosis)
0.38 µg/mL: MFC (Nakaseomyces glabratus [14]; Nakaseomyces glabratus) | MFC (Pichia kudriavzevii [19]; Pichia kudriavzevii) | MFC ([23]; Meyerozyma guilliermondii) | MFC (Candida tropicalis [26]; Candida tropicalis)
23.7 µg/mL: MIC (Aspergillus flavus [2])
5.91 µg/mL: MIC90 (Pichia kudriavzevii [13]) | MFC90 (Pichia kudriavzevii [19]) | MIC90 (Cryptococcus neoformans [27])
> 47.3 µg/mL: MIC (Lichtheimia corymbifera)
0.805 µg/mL: MIC (Candida dubliniensis [25])
0.86 µg/mL: MIC (Clavispora lusitaniae [22])
2.41 µg/mL: MIC (Cryptococcus neoformans [27])
11.8 µg/mL: MIC (Pichia kudriavzevii [6])
1.06 µg/mL: MIC [11]
> 129 µM: HC50 [28]
0.75 µg/mL: MFC (Candida albicans [1]; Candida albicans) | MIC50 (Candida tropicalis [4]) | MIC90 (Candida tropicalis [4]) | MIC50 (Nakaseomyces glabratus [8]) | MIC90 (Nakaseomyces glabratus [8]) | MFC ([9]; Cryptococcus gattii species complex) | MFC50 (Candida dubliniensis [10]) | MFC (Candida dubliniensis [10]; Candida dubliniensis) | MIC50 [11] | MFC (Clavispora lusitaniae [21]; Clavispora lusitaniae) | MIC50 (Clavispora lusitaniae [22]) | MFC50 [23] | MFC90 [23] | MIC50 (Candida dubliniensis [25]) | MIC90 (Candida dubliniensis [25]) | MFC50 (Candida tropicalis [26]) | MFC90 (Candida tropicalis [26])
0.701 µg/mL: MIC (Nakaseomyces glabratus [8])
47 µg/mL: MFC90 (Cryptococcus neoformans [18])
0.37 µg/mL: MIC (Exophiala spinifera)
>47 µg/mL: MFC50 (Candida parapsilosis [24]) | MFC90 (Candida parapsilosis [24])
> 48 µM: IC50 [28]
5.9 µg/mL: MIC (Aspergillus terreus) | MIC (Pichia kudriavzevii [30])
47.3 µg/mL: MIC [3] | MFC (Aspergillus flavus [5]) | MIC (Candida parapsilosis [7]) | MIC (Aspergillus flavus [20]) | MIC (Aspergillus fumigatus) | MIC (Fusarium solani)
0.702 µg/mL: MIC (Candida tropicalis [4])
